Each block holds one compound with its values, some of them ahead of it. The source made the active and inactive calls. No cut-off for these calls is given here.
Experiments:
[1] = Antiproliferative activity against Chinese hamster CHL cells after 72 hrs by Celltiter-Glo assay; settings: Cricetulus griseus
[2] = tested on: MV4-11; assay: Antiproliferative activity against human MV4-11 cells after 72 hrs by Celltiter-Glo assay; format: functional; settings: MV4-11, 72 h
Summary of the method: (§1)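 Cells seeded at 3000/well in 96-well plates, exposed to serially diluted compound for 72 h at 37 °C, 5% CO2. Viability read by CellTiter-Glo luminescence and normalized to DMSO control. GI50 derived from curve fit, mean of three independent measurements. Culture media: DMEM/10% FBS for adherent lines; IMDM for MV4-11 and MEC-1/2; RPMI 1640 for suspension lines and CHL.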

[3] = molecular target: CDK9/Cyclin K (Homo sapiens, UniProt P50750); assay: Inhibition of CDK9/Cyclin K (unknown origin) using PDKtide as substrate incubated at 37 degreeC for 1 hr followed by incubation at room temperature for 5 mins by ADP-Glo reagent based luminescence assay; format: protein-complex assay
[4] = Antiproliferative activity against human MEC1 cells after 72 hrs by Celltiter-Glo assay; format: functional; settings: MEC1, 72 h
Summary of the method: as §1

[5] = tested on: A-375; assay: Antiproliferative activity against human A375 cells after 72 hrs by Celltiter-Glo assay; format: functional; settings: A-375, 72 h
Summary of the method: as §1

[6] = tested on: HL-60; assay: Induction of apoptosis in human HL60 cells assessed as decrease in caspase-3 level after 24 hrs by immunoblotting analysis; format: functional, cell-based
[7] = tested on: HL-60; assay: Induction of apoptosis in human HL60 cells assessed as decrease in c-MYC level at 0.01 uM after 24 hrs by immunoblotting analysis; format: functional, cell-based
[8] = tested on: HL-60; assay: Induction of apoptosis in human HL60 cells assessed as decrease in MCL-1 level at 0.01 uM after 24 hrs by immunoblotting analysis; format: functional, cell-based
[9] = tested on: GISTT1; assay: Antiproliferative activity against human GISTT1 cells after 72 hrs by Celltiter-Glo assay; format: functional; settings: GISTT1, 72 h
Summary of the method: as §1

[10] = tested on: HL-60; assay: Antiproliferative activity against human HL60 cells after 72 hrs by Celltiter-Glo assay; format: functional; settings: HL-60, 72 h
Summary of the method: as §1

[11] = tested on: A-431; assay: Antiproliferative activity against human A431 cells after 72 hrs by Celltiter-Glo assay; format: functional; settings: A-431, 72 h
Summary of the method: as §1

[12] = tested on: Ramos; assay: Antiproliferative activity against human Ramos cells after 72 hrs by Celltiter-Glo assay; format: functional
Summary of the method: as §1

[13] = tested on: COLO 205; assay: Antiproliferative activity against human COLO205 cells after 72 hrs by Celltiter-Glo assay; format: functional; settings: COLO 205, 72 h
Summary of the method: as §1

[14] = species on record: Homo sapiens; assay: Induction of apoptosis in human MEC1 cells assessed as decrease in caspase-3 level after 24 hrs by immunoblotting analysis; format: functional, cell-based
[15] = tested on: SK-N-BE(2)-M17; assay: Antiproliferative activity against human BE(2)-M17 cells after 72 hrs by Celltiter-Glo assay; format: functional; settings: SK-N-BE(2)-M17, 72 h
Summary of the method: as §1

[16] = tested on: MOLM-13; assay: Antiproliferative activity against human MOLM13 cells after 72 hrs by Celltiter-Glo assay; format: functional; settings: MOLM-13, 72 h
Summary of the method: as §1

[17] = species on record: Homo sapiens; assay: Induction of apoptosis in human MEC1 cells assessed as decrease in c-MYC level at 0.01 uM after 24 hrs by immunoblotting analysis; format: functional, cell-based
[18] = tested on: OCI-AML-3; assay: Antiproliferative activity against human OCI-AML3 cells after 72 hrs by Celltiter-Glo assay; format: functional; settings: OCI-AML-3, 72 h
Summary of the method: as §1

[19] = species on record: Homo sapiens; assay: Induction of apoptosis in human MEC1 cells assessed as decrease in MCL-1 level at 0.01 uM after 24 hrs by immunoblotting analysis; format: functional, cell-based
[20] = tested on: SKM-1; assay: Antiproliferative activity against human SKM1 cells after 72 hrs by Celltiter-Glo assay; format: functional; settings: SKM-1, 72 h
Summary of the method: as §1

[21] = tested on: MV4-11; assay: Induction of apoptosis in human MV4-11 cells assessed as decrease in caspase-3 level after 24 hrs by immunoblotting analysis; format: functional, cell-based
[22] = Antiproliferative activity against CHO cells after 72 hrs by Celltiter-Glo assay; format: cell-based, Cricetulus griseus; settings: chinese hamster
Summary of the method: as §1

[23] = Antiproliferative activity against human MEC2 cells after 72 hrs by Celltiter-Glo assay; format: functional; settings: MEC2, 72 h
Summary of the method: as §1

[24] = tested on: U-937; assay: Antiproliferative activity against human U937 cells after 72 hrs by Celltiter-Glo assay; format: functional; settings: U-937, 72 h
Summary of the method: as §1

[25] = tested on: MV4-11; assay: Induction of apoptosis in human MV4-11 cells assessed as decrease in c-MYC level at 0.01 uM after 24 hrs by immunoblotting analysis; format: functional, cell-based
[26] = tested on: MOLM-14; assay: Antiproliferative activity against human MOLM14 cells after 72 hrs by Celltiter-Glo assay; format: functional; settings: MOLM-14, 72 h
Summary of the method: as §1

[27] = tested on: MV4-11; assay: Induction of apoptosis in human MV4-11 cells assessed as decrease in MCL-1 level at 0.01 uM after 24 hrs by immunoblotting analysis; format: functional, cell-based

Chain of CDK9/Cyclin K (P50750 whole entry): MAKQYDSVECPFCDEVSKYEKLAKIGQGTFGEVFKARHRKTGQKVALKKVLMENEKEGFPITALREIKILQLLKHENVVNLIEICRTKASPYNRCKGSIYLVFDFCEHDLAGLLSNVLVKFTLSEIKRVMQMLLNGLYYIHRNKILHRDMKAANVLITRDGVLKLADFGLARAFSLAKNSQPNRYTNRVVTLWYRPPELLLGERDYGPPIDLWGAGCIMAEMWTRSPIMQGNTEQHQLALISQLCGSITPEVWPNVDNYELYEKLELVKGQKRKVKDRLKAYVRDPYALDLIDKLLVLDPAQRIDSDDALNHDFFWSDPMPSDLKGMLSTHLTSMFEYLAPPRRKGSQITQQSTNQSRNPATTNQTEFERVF
Chain of CDK9/Cyclin K (O75909 whole entry, further chain): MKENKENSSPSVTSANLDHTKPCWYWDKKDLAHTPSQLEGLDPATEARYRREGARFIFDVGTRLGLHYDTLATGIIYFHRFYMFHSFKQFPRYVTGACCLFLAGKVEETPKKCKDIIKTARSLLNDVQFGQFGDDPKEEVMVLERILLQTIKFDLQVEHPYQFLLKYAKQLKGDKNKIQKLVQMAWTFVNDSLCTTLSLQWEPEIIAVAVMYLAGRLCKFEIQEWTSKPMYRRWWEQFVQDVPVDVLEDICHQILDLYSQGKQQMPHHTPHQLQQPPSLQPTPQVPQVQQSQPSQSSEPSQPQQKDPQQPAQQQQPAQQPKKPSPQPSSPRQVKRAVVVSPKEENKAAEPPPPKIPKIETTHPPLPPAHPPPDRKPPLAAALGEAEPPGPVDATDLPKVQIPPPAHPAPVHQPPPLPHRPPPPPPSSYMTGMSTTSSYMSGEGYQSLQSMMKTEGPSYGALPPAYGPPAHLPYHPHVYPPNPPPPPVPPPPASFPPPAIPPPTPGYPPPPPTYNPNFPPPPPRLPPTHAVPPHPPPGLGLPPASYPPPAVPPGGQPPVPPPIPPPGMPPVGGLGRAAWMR

GI50 [2]: 820 nM | IC50 [3]: 27 nM
SMILES: COCCN[C@H]1CC[C@H](Nc2cc(-c3csc(NCC4CCCCC4)n3)c(Cl)cn2)CC1
GI50 [1]: 8000 nM | GI50 [4]: 850 nM

GI50 [2]: 1090 nM | IC50 [3]: 12 nM
SMILES: COCCCN[C@H]1CC[C@H](Nc2cc(-c3csc(NCC4CCOCC4)n3)c(Cl)cn2)CC1
GI50 [1]: 2030 nM | GI50 [4]: 2610 nM

GI50 [2]: 440 nM | IC50 [3]: > 10000 nM
SMILES: COC[C@H](C)N[C@H]1CC[C@H](Nc2cc(-c3csc(NCC4CCOCC4)n3)c(Cl)cn2)CC1
GI50 [1]: 3600 nM | GI50 [4]: 1300 nM

GI50 [2]: > 10000 nM | IC50 [3]: 1890 nM
SMILES: COCC(=O)N[C@H]1CC[C@H](Nc2cc(-c3csc(NCC4CCOCC4)n3)c(Cl)cn2)CC1
GI50 [1]: > 10000 nM | GI50 [4]: > 10000 nM

GI50 [2]: 140 nM | IC50 [3]: 733 nM
SMILES: COC[C@@H](C)N[C@H]1CC[C@H](Nc2cc(-c3csc(NCC4CCOCC4)n3)c(Cl)cn2)CC1
GI50 [1]: 1100 nM | GI50 [4]: 310 nM

GI50 [2]: 340 nM | IC50 [3]: 14 nM
SMILES: COCCN[C@H]1CC[C@H](Nc2cc(-c3csc(SCC4CCOCC4)n3)c(Cl)cn2)CC1
GI50 [1]: 5600 nM | GI50 [4]: 800 nM

GI50 [2]: 3460 nM | IC50 [3]: 94 nM
SMILES: COCCN[C@H]1CC[C@H](Nc2cc(-c3csc(NCC4C5CC6CC(C5)CC4C6)n3)c(Cl)cn2)CC1 (stereo partly drawn)
GI50 [1]: 2040 nM | GI50 [4]: 6310 nM

GI50 [2]: 740 nM | IC50 [3]: 96 nM
SMILES: COCCN[C@H]1CC[C@H](Nc2cc(-c3csc(NCC4CC4)n3)c(Cl)cn2)CC1
GI50 [1]: 1400 nM | GI50 [4]: 890 nM

GI50 [2]: 880 nM | IC50 [3]: 2 nM
SMILES: COCCN[C@H]1CC[C@H](Nc2cc(-c3csc(NCc4ccc(F)cc4)n3)c(Cl)cn2)CC1
GI50 [1]: 1100 nM | GI50 [4]: 450 nM

GI50 [2]: 910 nM | IC50 [3]: 114 nM
SMILES: COCCN[C@H]1CC[C@H](Nc2cc(-c3csc(NCC4CCOCC4)n3)ccn2)CC1
GI50 [1]: 1200 nM | GI50 [4]: 2500 nM

GI50 [5]: 11 nM | GI50 [10]: 8 nM | GI50 [11]: 11 nM | GI50 [12]: 8.6 nM | GI50 [13]: 6.8 nM | GI50 [15]: 21 nM | GI50 [16]: 3.3 nM | GI50 [18]: 13 nM | GI50 [20]: 11 nM | GI50 [24]: 10 nM | GI50 [26]: 4.5 nM
SMILES: CCc1cnn2c(NCc3ccc[n+]([O-])c3)cc(N3CCCC[C@H]3CCO)nc12 [DINACICLIB]
Activity [6]: Dose-dependent effect | Activity [7]: Active | Activity [8]: Active | GI50 [9]: 8.8 nM | Activity [14]: Dose-dependent effect | Activity [17]: Active | Activity [19]: Active | Activity [21]: Dose-dependent effect | GI50 at 72 h [22]: 160 nM | GI50 [23]: 11 nM | Activity [25]: Active | Activity [27]: Active | GI50 [4]: 3.6 nM

GI50 [2]: 170 nM | IC50 [3]: 2 nM
SMILES: COCCN[C@H]1CC[C@H](Nc2cc(-c3csc(NCC4CCOCC4)n3)c(Cl)cn2)CC1
GI50 [1]: 534 nM | GI50 [4]: 1240 nM

GI50 [2]: 14 nM | IC50 [3]: 9 nM
SMILES: COC[C@@H](C)N[C@H]1CC[C@H](Nc2cc(-c3csc(NCC4(C#N)CCOCC4)n3)c(Cl)cn2)CC1 [TAMBICICLIB]
GI50 [1]: 1100 nM | GI50 [4]: 47 nM

GI50 [2]: 1900 nM | IC50 [3]: 84 nM
SMILES: N[C@H]1CC[C@H](CNc2cc(-c3csc(NCC4CCOCC4)n3)c(Cl)cn2)CC1
GI50 [1]: 3900 nM | GI50 [4]: > 10000 nM

GI50 [2]: 3600 nM | IC50 [3]: 101 nM
SMILES: CC(=O)N[C@H]1CC[C@H](Nc2cc(-c3csc(NCC4CCOCC4)n3)c(Cl)cn2)CC1
GI50 [1]: > 10000 nM | GI50 [4]: > 10000 nM

GI50 [2]: 493 nM | IC50 [3]: 90 nM
SMILES: COCCN[C@H]1CC[C@H](Nc2cc(-c3csc(NCC4CCOC4)n3)c(Cl)cn2)CC1 (stereo partly drawn)
GI50 [1]: > 10000 nM | GI50 [4]: 883 nM

GI50 [2]: 752 nM | IC50 [3]: 17 nM
SMILES: COCCN[C@H]1CC[C@H](Nc2cc(-c3csc(NCC(F)(F)F)n3)c(Cl)cn2)CC1
GI50 [1]: 877 nM | GI50 [4]: 1100 nM

— ChEMBL document CHEMBL4261600 (Eur J Med Chem, 2018)
